One assay has as its target T1, Monoglyceride lipase (Homo sapiens, UniProt Q99685).
T1 sequence (Q99685 whole entry): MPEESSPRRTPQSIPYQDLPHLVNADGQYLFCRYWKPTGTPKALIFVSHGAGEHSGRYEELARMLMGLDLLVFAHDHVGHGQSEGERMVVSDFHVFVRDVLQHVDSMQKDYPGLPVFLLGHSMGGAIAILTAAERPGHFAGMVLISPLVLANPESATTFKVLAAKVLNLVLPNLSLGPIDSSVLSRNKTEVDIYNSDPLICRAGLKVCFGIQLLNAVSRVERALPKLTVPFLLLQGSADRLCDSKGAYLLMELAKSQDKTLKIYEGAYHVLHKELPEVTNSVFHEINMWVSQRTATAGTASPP
Description: Inhibition of MAGL in human U937 cells assessed as reduction in [3H]glycerol formation using [1,2,3-3H]2-OG as substrate incubated for 15 mins by liquid scintillation spectroscopy. The class given is cell-based, U-937. Summed up:
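Intact U937 cells (1.0 × 10^6) in Tris-HCl 10 mM, EDTA 1 mM, 0.1% BSA, pH 8, given compound at 37 °C. Then 15 min at 37 °C with shaking. MAGL: 10 µM 2-OG plus 0.5 nM [3H]2-OG. FAAH: 1 µM AEA plus 2 nM [3H]AEA. Aqueous-phase tritium counted; three experiments in triplicate.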

In another assay the target is Cannabinoid receptor 2 (Homo sapiens, UniProt P34972). Put plainly: Displacement of [3H]CP55940 from human CB2 receptor at 10 uM incubated for 90 mins by radioligand binding assay. Summed up: (§1)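 Membranes expressing hCB1 or hCB2 in 50 mM Tris-HCl, 2.5 mM EDTA, 5 mM MgCl2, 0.5% BSA, pH 7.4, incubated with compound and 0.5 nM [3H]CP55,940 for 90 min at 30 °C. Nonspecific binding with 10 µM […]; filtered and counted. Screening at 10 µM; two experiments in triplicate.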
Chain of Cannabinoid receptor 2 (P34972 whole entry): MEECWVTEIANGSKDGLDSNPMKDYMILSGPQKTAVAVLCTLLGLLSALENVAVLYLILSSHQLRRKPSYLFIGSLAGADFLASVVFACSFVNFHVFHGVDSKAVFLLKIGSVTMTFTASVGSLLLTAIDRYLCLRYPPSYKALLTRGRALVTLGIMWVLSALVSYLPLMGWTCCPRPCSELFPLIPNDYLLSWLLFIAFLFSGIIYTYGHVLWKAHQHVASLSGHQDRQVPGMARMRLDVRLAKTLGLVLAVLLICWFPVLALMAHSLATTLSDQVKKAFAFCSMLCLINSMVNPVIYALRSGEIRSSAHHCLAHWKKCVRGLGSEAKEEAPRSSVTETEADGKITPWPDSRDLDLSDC
A general note: In a radioligand displacement assay an active substance lowers the binding of a labelled ligand.

Another assay relates to OVCAR-3. Put plainly: Antiproliferative activity against human OVCAR3 cells as reduction in cell growth measured after 96 hrs by Celltiter-glo luminescent assay. It is filed as functional, cell-based. Particulars: OVCAR-3, 96 h. Summed up: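 Cell lines kept at 37 °C, 5% CO2; 5 × 10^2 cells per well, compound added the day after seeding at 200 to 0.02 µM. Viability read after 96 h by CellTiter-Glo luminescence. IC50 from logistic dose-response curves, in triplicate; error bars are SD.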
On the technique in general: Cellular ATP, detected with luciferase, serves as a proxy for viable cell number.

The nature of assay [1]: Antiproliferative activity against human PDAC-3 cells assessed as inhibition of cell growth incubated for 72 hrs by SRB assay. It is filed as functional, cell-based. The following applies: PDAC-3, 72 h. The gist of the method: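 Primary patient-derived PDAC-3 cells, cultured under 20 passages in RPMI-1640 with 10% NBCS. Compounds dissolved in DMSO and tested at 8 concentrations, 156.25 to 20 000 nM. Growth read by sulforhodamine-B assay.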

The target in assay [2] is T2, Monoglyceride lipase (Homo sapiens) (UniProt Q99685).
T2 sequence (whole entry): T1 sequence (Q99685 whole entry)
Description: Reversible inhibition of human recombinant MAGL using 4-nitrophenylacetate as substrate at 2 uM preincubated with enzyme for 60 mins followed by 40X dilution and 15 mins later incubated with substrate by microplate reader assay. The following applies: time 75.0 min. Summed up: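 MAGL (880 ng) incubated 60 min at room temperature with compound at 2 µM in Tris pH 7.2, then diluted 40-fold in buffer. After 15 min, 4-NPA 500 µM stock added and activity read as in the main assay. Compared with 2000 nM and 50 nM undiluted; triplicates of two experiments.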

The target of a further assay is Cannabinoid receptor 1 (Homo sapiens, UniProt P21554). Put plainly: Displacement of [3H]CP55940 from human CB1 receptor incubated for 90 mins by radioligand binding assay. The gist of the method: as §1
Chain of Cannabinoid receptor 1 (P21554 whole entry): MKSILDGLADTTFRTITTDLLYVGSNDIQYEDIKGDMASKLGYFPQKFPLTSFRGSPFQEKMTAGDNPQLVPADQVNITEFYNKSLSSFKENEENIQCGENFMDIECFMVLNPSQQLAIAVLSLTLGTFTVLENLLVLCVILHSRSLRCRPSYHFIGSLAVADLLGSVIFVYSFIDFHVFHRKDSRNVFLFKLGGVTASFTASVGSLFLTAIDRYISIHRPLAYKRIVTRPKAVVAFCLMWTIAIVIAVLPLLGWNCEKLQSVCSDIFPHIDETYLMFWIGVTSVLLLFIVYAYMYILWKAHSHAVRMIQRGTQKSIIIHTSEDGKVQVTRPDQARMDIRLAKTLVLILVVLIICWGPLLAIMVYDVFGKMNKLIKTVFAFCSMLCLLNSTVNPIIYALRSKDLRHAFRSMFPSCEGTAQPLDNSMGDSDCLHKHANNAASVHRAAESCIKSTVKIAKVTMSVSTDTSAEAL
Assay [3] deals with T3, Monoacylglycerol lipase ABHD6 (Homo sapiens) (UniProt Q9BV23).
T3 sequence (whole entry): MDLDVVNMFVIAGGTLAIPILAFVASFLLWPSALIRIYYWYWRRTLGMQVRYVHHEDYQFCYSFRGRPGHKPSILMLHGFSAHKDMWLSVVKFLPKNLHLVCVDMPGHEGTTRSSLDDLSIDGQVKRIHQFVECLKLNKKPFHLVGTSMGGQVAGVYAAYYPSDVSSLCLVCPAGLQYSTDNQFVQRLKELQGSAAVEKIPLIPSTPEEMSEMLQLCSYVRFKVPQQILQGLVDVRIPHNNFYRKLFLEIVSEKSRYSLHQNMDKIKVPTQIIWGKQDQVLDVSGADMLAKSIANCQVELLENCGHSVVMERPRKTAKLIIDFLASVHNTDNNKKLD
Description: Inhibition of human ABHD6 expressed in HEK293 cells using [3H]2-OG as substrate at 10 uM preincubated for 30 mins followed by substrate addition and measured after 5 mins by liquid scintillation spectroscopy. The following applies: time 35.0 min. It is filed as cell-based. Summed up:
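Homogenate (40 µg) of HEK293 cells stably transfected with human ABHD6 or ABHD12, preincubated with compound 30 min at 37 °C in […], 0.1% BSA, pH 7.6. 2-OG 10 µM added for 5 min at 37 °C. Stopped with CHCl3:MeOH; aqueous tritium counted; blanks and nontransfected HEK293 hydrolysis subtracted. Screening at 10 µM.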

The target of assay [4] is T4, Monoglyceride lipase (Mus musculus) (UniProt O35678).
T4 sequence (whole entry): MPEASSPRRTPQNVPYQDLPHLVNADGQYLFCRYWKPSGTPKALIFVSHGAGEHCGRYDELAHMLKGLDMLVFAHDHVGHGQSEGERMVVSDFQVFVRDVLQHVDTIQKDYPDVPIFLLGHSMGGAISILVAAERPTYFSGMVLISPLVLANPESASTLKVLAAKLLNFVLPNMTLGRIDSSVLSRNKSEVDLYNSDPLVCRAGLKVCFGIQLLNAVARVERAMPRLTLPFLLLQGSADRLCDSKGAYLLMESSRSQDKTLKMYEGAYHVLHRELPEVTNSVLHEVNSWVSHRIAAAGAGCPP
Put plainly: Inhibition of MAGL in mouse brain membrane preincubated for 25 mins followed by TAMRA-FP labeling addition and measured after 5 mins by competitive ABPP based analysis. It is filed as cell membranes. Particulars: time 30.0 min. Summed up:
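Mouse brain membranes, 4 mg/mL in PBS, preincubated 25 min at 25 °C with compound at 10 µM or a range of concentrations. Labelled 5 min with TAMRA-FP at 125 nM final. Proteins resolved on 11% SDS-PAGE and scanned for fluorescence.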

Calls of active or inactive are those of the source. The rule behind the calls is not given here.

Turning to `O=C(c1ccc(Sc2ccccc2)cc1)C1CCN(C(=O)c2cc(O)c(F)cc2F)CC1`, the concentration for half-maximal inhibition (IC50) (commonly the concentration needed to halve the response being measured) at Monoglyceride lipase was 0.568 µM; in the assay with OVCAR-3 it was > 100 µM; in assay [1], 14.6 µM; at Cannabinoid receptor 1, > 10 µM. In addition, the values for the inhibition (at Cannabinoid receptor 2; in assay [3]; in assay [4]) were < 10%, 18% and “Dose-dependent effect”, respectively. Besides, the inhibition (as a rule, the share of the control response that was lost under treatment) in assay [2] is “Active”.

Consider `O=C(c1ccc(Cc2ccccc2)cc1)C1CCN(C(=O)c2cc(O)c(F)cc2F)CC1`, for which the IC50 at Monoglyceride lipase was 1.23 µM; in the assay on OVCAR-3, > 100 µM; in assay [1], 12 µM; on Cannabinoid receptor 1, > 10 µM. Further, the inhibition at Cannabinoid receptor 2 was < 10%; in assay [3], 10%; in assay [4], “Dose-dependent effect”. In assay [2], the inhibition entry is “Active”.

As to `O=C(c1ccc(Cc2ccccc2)cc1)C1CCN(C(=O)c2cc(O)ccc2F)CC1`, the IC50 on Monoglyceride lipase is 0.844 µM; in the assay on OVCAR-3, 20.7 µM; in assay [1], 12.5 µM; at Cannabinoid receptor 1, > 10 µM. For the same compound, the inhibition at Cannabinoid receptor 2 was < 10%; in assay [3] it was 21%; in assay [4], “Dose-dependent effect”. Further, the inhibition result in assay [2] was “Active”.

As for `O=C(c1ccc(Sc2ccccc2)cc1)C1CCN(C(=O)c2cc(O)ccc2F)CC1`, the IC50 on Monoglyceride lipase was 0.868 µM; with OVCAR-3, > 100 µM; in assay [1] it was 9.28 µM; on Cannabinoid receptor 1, > 10 µM. Besides, the inhibition on Cannabinoid receptor 2 is < 10%; in assay [3], 40%; in assay [4], “Dose-dependent effect”. Further, the inhibition result in assay [2] is “Active”.
